In ChEMBL document CHEMBL5625176, “Immunosuppressive effects of new thiophene-based KV1.3 inhibitors” (Eur J Med Chem, 2023):
Converted amounts (≈) assume the structure as drawn. The source made the active and inactive calls. The calls are words filed in the database; no cut-off is given here.

Experiments:
[1] = target: T1, Potassium voltage-gated channel subfamily A member 3 (Homo sapiens, UniProt P22001); assay: Inhibition of human Kv1.3 expressed in Xenopus laevis Oocyte cells at 10 uM by manual patch clamp method relative to control; type: cell-based
How it was run: (§1)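 Human Kv1.3 cRNA injected into defolliculated Xenopus oocytes. Two-electrode voltage clamp 1–4 days later at 18–22 °C in ND96 (pH 7.5). Currents evoked by 1 s depolarizations, with inhibition read at the 0 mV step. Compounds from DMSO stock at ≤0.5% DMSO, either single 10 μM or rising concentrations fitted with the Hill equation for IC50.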

[2] = target: T1, Potassium voltage-gated channel subfamily A member 3; assay: Inhibition of human Kv1.3 expressed in mouse LTK- cells by manual patch clamp electrophysiological recording; type: cell-based
How it was run: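 Mouse Ltk⁻ fibroblasts in DMEM/10% horse serum transiently transfected with hKv1.3 plasmid plus eGFP marker, and recorded 24 h later. Whole-cell patch clamp at 20–23 °C. Compounds diluted from DMSO stocks with final DMSO ≤0.1%, with 0.1% DMSO as vehicle control. Normalized current plotted against concentration and fitted with the Hill equation for IC50; mean ± SEM, n = cells.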

[3] = target: T1, Potassium voltage-gated channel subfamily A member 3; assay: Inhibition of Kv1.3 (unknown origin) expressed in PBMC derived PHA-activated T-lymphocyte cells incubated for 5 days by manual patch clamp method; type: cell-based
How it was run: (§2)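 Whole-cell recording on PBMC stimulated 5 days with PHA-L (240 ng/mL); about 90% of cells CD3⁺. Large cells chosen; cells with currents ≤500–600 pA discarded. Bath in mM: 130 NaCl, 5 KCl, 2 CaCl₂, 2 MgCl₂, 10 HEPES, 5 glucose, pH 7.4; pipette KF-based with 11 EGTA, pH 7.2. Leak-subtracted two-step outward K⁺ current. Single concentration 5 μM, or 0.05 nM–50 μM for curves; peak normalized to control.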

[4] = target: T1, Potassium voltage-gated channel subfamily A member 3; assay: Inhibition of Kv1.3 (unknown origin) expressed in human PBMC derived PHA-activated T-lymphocyte cells assessed as reduction in total outward potassium current at 5 uM by patch clamp electrophysiology method; type: cell-based; how it was run: as §2
[5] = target: Potassium voltage-gated channel subfamily A member 4 (Homo sapiens) (UniProt P22459); assay: Inhibition of Kv1.4 (unknown origin) expressed in Xenopus laevis Oocyte cells by electrophysiological recordings relative to control; type: cell-based; details: concentration not given here
How it was run: (§3)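 Kv1.x cRNA expressed in defolliculated Xenopus oocytes and recorded by two-electrode voltage clamp 1–4 days after injection, at 18–22 °C in ND96 pH 7.5. 1 s pulses, analysed at 0 mV. Compounds applied at rising concentrations with ≤0.5% DMSO, and current inhibition relative to control fitted with the Hill equation.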

[6] = target: Potassium voltage-gated channel subfamily A member 5 (Homo sapiens) (UniProt P22460); assay: Inhibition of Kv1.5 (unknown origin) expressed in Xenopus laevis Oocyte cells by electrophysiological recordings relative to control; type: cell-based; details: concentration not given here; how it was run: as §3
[7] = target: Potassium voltage-gated channel subfamily A member 6 (Homo sapiens) (UniProt P17658); assay: Inhibition of Kv1.6 (unknown origin) expressed in Xenopus laevis Oocyte cells by electrophysiological recordings relative to control; type: cell-based; details: concentration not given here; how it was run: as §3
[8] = target: Potassium voltage-gated channel subfamily A member 1 (Homo sapiens, UniProt Q09470); assay: Inhibition of Kv1.1 (unknown origin) expressed in Xenopus laevis Oocyte cells by electrophysiological recording; type: cell-based; how it was run: as §3
[9] = target: Potassium voltage-gated channel subfamily A member 2 (Homo sapiens, UniProt P16389); assay: Inhibition of Kv1.2 (unknown origin) expressed in Xenopus laevis Oocyte cells by electrophysiological recording; type: cell-based; how it was run: as §3
[10] = Thermodynamic solubility of the compound at pH 7.4 incubated for 24 hrs under shaking condition by HPLC analysis; type: physicochemical; details: buffer, read-out: Therm_solubility
How it was run: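 Supernatant diluted 1:2 or 1:10 in 0.1% TFA/MeCN 1:1 and quantified by reversed-phase UPLC at 290 nm against a 7-point calibration (1–100 μM). Mean of two independent experiments, in μM.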

[11] = Stability of compound in PBS at pH 7.4 measured for >=120 hrs by HPLC analysis; type: physicochemical; details: buffer, pH 7.4, 120 h
How it was run: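 Aqueous stability: 10 mM DMSO stock diluted to a final 50 μM in PBS pH 7.4 with 20% MeCN and 0.5% DMSO, filtered, held at 37 °C. UPLC (BEH C18, 280 nm) injections every 4 h for the first 24 h, then every 8 h. Analyte AUC plotted against time; triplicates.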

hERG (KCNH2) = hERG (KCNH2) (Homo sapiens, UniProt Q12809); assay: Inhibition of hERG overexpressed in HEK293 cells at 5 uM relative to control; type: toxicity, cell-based; details: HEK293 cells overexpressing hERG
[12] = target: T1, Potassium voltage-gated channel subfamily A member 3; assay: Inhibition of Kv1.3 in human PBMC derived PHA-activated T-lymphocytes assessed as reduction in intracellular calcium level at 5 uM incubated for 2 hrs by Fluo-4 Ca2+ based flow cytometric analysis relative to control; type: cell-based; details: T-lymphocyte
How it was run: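 PBMC activated 5 days with PHA, then given compounds at 5 μM for 2 h. Scraped and loaded with Fluo-4 (2 μM) plus anti-CD3-APC at 37 °C for 1 h, washed, and held 30 min at 37 °C with compound (5 μM) before flow cytometry. Fluo-4 MFI of the CD3⁺ gate, 3 replicates, normalized to untreated control; n = 4.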

T-cell line [13] = assay: Cytotoxicity against human PBMC derived PHA-activated T-lymphocytes assessed as effect on cell viability by trypan blue staining based analysis; type: toxicity; details: 30 µM
How it was run: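 PBMC purified by Ficoll gradient with red-cell lysis, seeded at 1.5 × 10⁶ cells/mL in RPMI with 10% heat-inactivated serum and 2 mM L-glutamine. Activated with PHA-L 240 ng/mL alongside compounds at 30 μM. Viability of treated versus untreated cells judged by trypan blue staining.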

T-cell line [14] = assay: Cytotoxicity against human PBMC derived PHA-activated T-lymphocytes assessed as effect on total cell number at 30 uM incubated for 5 days by bright-field microscopic analysis; type: toxicity, cell-based; details: 120 h, time 5 day
How it was run: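 Ficoll-purified PBMC at 1.5 × 10⁶ cells/mL in RPMI/10% heat-inactivated serum/2 mM L-glutamine, stimulated with PHA-L 240 ng/mL and exposed to compounds (30 μM) for 5 days. Cells then counted to give total cell number.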

T-cell [15] = assay: Inhibition of human PBMC derived PHA-activated T-lymphocytes activation assessed as inhibition of colony formation by measuring reduction in colony forming units at 30 uM incubated for 5 days by bright-field microscopic analysis; type: functional, cell-based; details: time 5.0 day
How it was run: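 PBMC at 1.5 × 10⁶ cells/mL treated with compounds (30 μM) together with PHA-L (240 ng/mL) for 5 days in RPMI with 10% heat-inactivated bovine calf serum and 2 mM L-glutamine. After medium removal, wells imaged by bright-field microscopy at 2× and colonies (CFU) counted. Mean ± SD of 3 experiments.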

T-cell [16] = assay: Induction of cell cycle arrest at G0/G1 phase in human PBMC derived PHA-activated T-lymphocytes assessed as reduction S phase cells at 30 uM measured after 5 days by flow cytometric analysis; type: functional, cell-based; details: time 5.0 day
How it was run: (§4)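 PHA-activated PBMC exposed to compounds (30 μM) for 5 days in RPMI/10% heat-inactivated calf serum/2 mM L-glutamine, scraped off and incubated 1 h at 4 °C in the dark. Cell cycle read by flow cytometry and scored as G0/G1 versus cycling (S+G2/M) percentage. Mean ± SD of 3 experiments; unpaired t-test against untreated cells.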

[17] = target: T1, Potassium voltage-gated channel subfamily A member 3; assay: Inhibition of human Kv1.3 expressed in Xenopus laevis Oocyte cells by Electrophysiology recording; type: cell-based; how it was run: as §1
[18] = target: T1, Potassium voltage-gated channel subfamily A member 3; assay: Selectivity ratio of IC50 for inhibition of human Kv1.3 expressed in mouse LTK- cells to IC50 for inhibition of human Kv1.3 expressed in Xenopus laevis Oocyte cells; type: cell-based
T-cell [19] = assay: Induction of cell cycle arrest at G0/G1 phase in human PBMC derived PHA-activated T-lymphocytes assessed as reduction G2/M phase cells at 30 uM measured after 5 days by flow cytometric analysis; type: functional, cell-based; details: time 5.0 day; how it was run: as §4

T1 sequence (P22001 whole entry): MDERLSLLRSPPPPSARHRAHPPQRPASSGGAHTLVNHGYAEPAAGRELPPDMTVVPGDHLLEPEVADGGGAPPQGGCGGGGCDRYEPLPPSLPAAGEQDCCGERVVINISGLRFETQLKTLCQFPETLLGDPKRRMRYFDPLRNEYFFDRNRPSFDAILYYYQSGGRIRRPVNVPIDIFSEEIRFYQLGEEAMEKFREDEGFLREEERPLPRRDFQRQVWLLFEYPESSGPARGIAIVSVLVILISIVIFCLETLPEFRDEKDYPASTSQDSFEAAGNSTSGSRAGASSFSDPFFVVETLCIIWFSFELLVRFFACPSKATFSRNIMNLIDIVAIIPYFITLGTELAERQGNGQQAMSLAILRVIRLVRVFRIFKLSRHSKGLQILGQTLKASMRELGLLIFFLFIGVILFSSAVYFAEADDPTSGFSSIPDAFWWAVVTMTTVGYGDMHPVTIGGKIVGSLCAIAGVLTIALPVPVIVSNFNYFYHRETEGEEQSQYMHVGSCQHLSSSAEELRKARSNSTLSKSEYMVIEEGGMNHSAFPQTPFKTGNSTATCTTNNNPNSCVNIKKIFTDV
Potassium voltage-gated channel subfamily A member 5 (Homo sapiens), sequence (P22460 whole entry): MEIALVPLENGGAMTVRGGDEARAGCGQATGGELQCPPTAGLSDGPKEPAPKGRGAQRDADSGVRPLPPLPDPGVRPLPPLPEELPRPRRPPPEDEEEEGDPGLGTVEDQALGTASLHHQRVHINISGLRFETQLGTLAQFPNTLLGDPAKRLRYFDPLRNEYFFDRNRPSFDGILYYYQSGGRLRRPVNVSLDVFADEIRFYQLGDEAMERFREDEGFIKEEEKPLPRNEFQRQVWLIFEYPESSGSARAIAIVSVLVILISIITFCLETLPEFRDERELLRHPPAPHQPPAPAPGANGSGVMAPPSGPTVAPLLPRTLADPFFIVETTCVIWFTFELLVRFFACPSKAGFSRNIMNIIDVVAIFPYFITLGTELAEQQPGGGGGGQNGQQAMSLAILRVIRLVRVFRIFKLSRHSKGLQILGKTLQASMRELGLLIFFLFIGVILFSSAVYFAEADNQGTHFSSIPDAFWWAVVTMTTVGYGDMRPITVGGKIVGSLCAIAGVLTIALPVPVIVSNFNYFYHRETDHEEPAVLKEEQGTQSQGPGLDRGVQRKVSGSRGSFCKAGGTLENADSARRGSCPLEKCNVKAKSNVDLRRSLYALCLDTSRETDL
Potassium voltage-gated channel subfamily A member 4 (Homo sapiens), sequence (P22459 whole entry): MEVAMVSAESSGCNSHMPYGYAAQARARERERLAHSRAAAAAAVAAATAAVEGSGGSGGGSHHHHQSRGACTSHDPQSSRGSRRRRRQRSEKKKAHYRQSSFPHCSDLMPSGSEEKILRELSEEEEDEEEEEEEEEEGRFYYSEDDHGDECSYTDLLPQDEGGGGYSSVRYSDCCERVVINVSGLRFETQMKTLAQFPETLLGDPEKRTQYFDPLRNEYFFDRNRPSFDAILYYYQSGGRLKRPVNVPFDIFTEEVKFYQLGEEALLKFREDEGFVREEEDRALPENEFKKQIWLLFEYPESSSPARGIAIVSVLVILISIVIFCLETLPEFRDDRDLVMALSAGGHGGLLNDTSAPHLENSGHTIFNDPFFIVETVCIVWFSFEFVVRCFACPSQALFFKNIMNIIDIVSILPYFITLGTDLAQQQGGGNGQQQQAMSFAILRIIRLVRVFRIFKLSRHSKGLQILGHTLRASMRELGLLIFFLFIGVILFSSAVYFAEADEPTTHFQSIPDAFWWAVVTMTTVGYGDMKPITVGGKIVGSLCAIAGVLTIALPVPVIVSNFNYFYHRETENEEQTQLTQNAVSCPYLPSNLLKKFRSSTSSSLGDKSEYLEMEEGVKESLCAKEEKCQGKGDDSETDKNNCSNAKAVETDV
Potassium voltage-gated channel subfamily A member 2, sequence (P16389 whole entry): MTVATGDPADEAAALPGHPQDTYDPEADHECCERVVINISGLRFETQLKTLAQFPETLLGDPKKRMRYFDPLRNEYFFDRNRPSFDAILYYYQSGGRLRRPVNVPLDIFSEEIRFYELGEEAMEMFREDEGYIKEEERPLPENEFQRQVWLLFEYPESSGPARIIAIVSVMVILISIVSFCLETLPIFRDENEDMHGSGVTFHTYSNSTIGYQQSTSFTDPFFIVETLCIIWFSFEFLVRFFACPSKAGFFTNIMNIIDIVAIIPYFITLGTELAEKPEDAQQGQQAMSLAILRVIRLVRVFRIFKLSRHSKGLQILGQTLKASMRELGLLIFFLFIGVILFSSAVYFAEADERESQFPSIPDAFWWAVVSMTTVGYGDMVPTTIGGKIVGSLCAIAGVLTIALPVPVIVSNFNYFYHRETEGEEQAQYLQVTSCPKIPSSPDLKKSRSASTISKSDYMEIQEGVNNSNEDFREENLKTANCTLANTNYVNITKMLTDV
hERG (KCNH2), sequence (Q12809 whole entry): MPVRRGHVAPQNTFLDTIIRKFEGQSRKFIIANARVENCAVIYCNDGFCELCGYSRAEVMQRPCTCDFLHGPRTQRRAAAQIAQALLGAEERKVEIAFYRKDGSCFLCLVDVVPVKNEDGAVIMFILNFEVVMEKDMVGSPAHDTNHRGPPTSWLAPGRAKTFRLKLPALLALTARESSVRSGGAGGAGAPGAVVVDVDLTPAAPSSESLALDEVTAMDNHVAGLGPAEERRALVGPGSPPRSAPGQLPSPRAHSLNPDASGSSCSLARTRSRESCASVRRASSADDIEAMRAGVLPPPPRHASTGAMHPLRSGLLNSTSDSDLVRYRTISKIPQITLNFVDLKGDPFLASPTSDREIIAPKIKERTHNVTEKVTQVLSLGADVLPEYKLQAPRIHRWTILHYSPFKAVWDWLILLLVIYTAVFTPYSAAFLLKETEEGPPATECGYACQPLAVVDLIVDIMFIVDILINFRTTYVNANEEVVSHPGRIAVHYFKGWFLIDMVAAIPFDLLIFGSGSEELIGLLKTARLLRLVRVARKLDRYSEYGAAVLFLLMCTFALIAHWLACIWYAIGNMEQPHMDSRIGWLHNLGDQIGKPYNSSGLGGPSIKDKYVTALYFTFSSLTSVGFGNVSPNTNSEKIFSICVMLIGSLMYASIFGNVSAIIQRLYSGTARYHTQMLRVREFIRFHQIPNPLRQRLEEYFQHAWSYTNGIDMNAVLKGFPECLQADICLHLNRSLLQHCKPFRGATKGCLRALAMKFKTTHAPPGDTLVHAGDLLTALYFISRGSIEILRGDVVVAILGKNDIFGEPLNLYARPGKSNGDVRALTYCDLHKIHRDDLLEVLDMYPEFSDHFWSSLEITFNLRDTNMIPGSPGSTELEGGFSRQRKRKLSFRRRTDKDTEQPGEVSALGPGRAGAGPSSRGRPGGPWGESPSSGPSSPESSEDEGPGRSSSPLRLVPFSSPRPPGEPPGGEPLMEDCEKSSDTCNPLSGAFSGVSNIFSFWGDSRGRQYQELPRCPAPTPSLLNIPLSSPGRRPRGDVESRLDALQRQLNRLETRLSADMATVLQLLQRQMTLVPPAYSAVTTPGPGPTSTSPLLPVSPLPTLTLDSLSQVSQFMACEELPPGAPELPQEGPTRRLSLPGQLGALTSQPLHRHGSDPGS
Potassium voltage-gated channel subfamily A member 6 (Homo sapiens), sequence (P17658 whole entry): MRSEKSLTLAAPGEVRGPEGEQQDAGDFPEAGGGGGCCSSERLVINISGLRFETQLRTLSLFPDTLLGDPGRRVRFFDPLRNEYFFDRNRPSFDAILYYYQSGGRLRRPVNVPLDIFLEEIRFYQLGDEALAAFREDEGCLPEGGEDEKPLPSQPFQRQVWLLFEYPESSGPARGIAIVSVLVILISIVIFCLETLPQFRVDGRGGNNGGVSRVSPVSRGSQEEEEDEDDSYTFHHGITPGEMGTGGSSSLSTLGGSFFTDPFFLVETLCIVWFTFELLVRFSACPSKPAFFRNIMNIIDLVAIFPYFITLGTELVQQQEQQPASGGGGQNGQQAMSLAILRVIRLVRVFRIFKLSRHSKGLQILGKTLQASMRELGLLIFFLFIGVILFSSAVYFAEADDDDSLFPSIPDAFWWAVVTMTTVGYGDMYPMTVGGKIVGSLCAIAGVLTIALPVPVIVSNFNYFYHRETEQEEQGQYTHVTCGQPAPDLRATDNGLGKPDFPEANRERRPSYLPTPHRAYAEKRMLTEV
Potassium voltage-gated channel subfamily A member 1, sequence (Q09470 whole entry): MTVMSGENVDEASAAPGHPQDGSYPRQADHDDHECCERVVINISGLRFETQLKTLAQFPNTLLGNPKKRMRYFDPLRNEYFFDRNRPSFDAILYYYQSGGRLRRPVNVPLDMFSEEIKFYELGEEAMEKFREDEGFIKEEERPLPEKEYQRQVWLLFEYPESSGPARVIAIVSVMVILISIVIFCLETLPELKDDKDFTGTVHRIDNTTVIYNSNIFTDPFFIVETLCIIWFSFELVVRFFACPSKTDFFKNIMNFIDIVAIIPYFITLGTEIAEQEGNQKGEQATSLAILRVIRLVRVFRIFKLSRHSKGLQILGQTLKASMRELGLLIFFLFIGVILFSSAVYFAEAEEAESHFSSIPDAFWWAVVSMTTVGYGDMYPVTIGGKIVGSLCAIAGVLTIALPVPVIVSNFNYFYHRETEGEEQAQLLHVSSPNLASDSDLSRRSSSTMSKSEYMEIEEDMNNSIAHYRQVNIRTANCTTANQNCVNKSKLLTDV

- inhibition [1]: 90.7%
- IC50 [2]: 0.23 µM
- IC50 [3]: 0.0261 µM
- inhibition [4]: Active
- inhibition [5]: 6.4%
- inhibition [6]: 11.4%
- inhibition [7]: -1.1%
- IC50 [8]: 0.124 µM
- IC50 [9]: 0.308 µM
- solubility thermodynamic at 24 h [10]: 22 µM (≈ 9.47 µg/mL)
- Stability [11]: Stable
- inhibition [12]: 27%
- IC50 [17]: 0.136 µM
- Ratio IC50 [18]: < 2
SMILES: CCCNC(=O)O[C@H]1CC[C@@](CNC(=O)c2ccccc2OC)(c2ccsc2)CC1
- inhibition at 5 µM (hERG (KCNH2)): 21%
- Activity (T-cell line [13]): Non-Toxic
- Activity (T-cell line [14]): Non-Toxic
- inhibition (T-cell [15]): Active
- Activity (T-cell [16]): Active
- Activity (T-cell [19]): Active
